High-throughput results as filed in PubChem.
Hits are enriched below; roughly 3.7% of the tested compounds scored in any of these assays.
DENV2 CPE rescue – inhibitors of DENV2 cytopathic effect, primary screen, cell-based, plate reader, single concentration; CPE inhibition, % at 9.99 µM; AID 651640, 2012; 350,000 tested, 1.7% active; DENV2-infected cells, cytopathic effect rescue; in the data active means CPE inhibition above about 20%, passing the limit was not always enough; inconclusive means no clear call, values can overlap the other calls; tested in BHK-21 cells
FGF22 binding – binders of human FGF22 protein, primary screen, FGF22 synaptogenesis inhibitor project, biophysical, thermal shift, single point | Fibroblast growth factor 22 (Homo sapiens), Q9HCT0 | recombinant FGF22 thermal shift, SYPRO orange fluorescence; percent of sucrose octasulfate shift, DMSO zero | activity (Tm shift, normalised), % at 9.99 µM | 340,000 tested, 1.5% active | AID 651658, 2012;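 active means mean Tm shift, scaled 0 neutral to 100 positive control, at about 1.3% or above, every replicate too, limit read from the data; inconclusive means no clear call, values can overlap the other calls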
CFTR F508del cor – F508del CFTR correction, initial screen, CFBE line, single point | CFBE cells, YFP halide quenching; stimulated with forskolin plus potentiator P3; % fluorescence drop versus neutral controls | activity (quench increase), % at 7.58 µM | 350,000 tested, 0.36% active;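 active means mean added fluorescence quench of at least 8% versus neutral control, with both replicates also reaching 8%; inconclusive means only one of the mean or replicate conditions met; inactive means mean below 8% and not both replicates reaching 8%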;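 further: cells transiently co-express mutant CFTR-F508del with the halide-sensitive YFP; corrector assay measuring rescue of mutant channel to the surface after 24 h compound exposure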
E-sel inducer – E-selectin induction in HUVECs, primary screen, imaging, HUVEC, immunofluorescence imaging, single point; 260,000 tested, 0.37% active; activation, % at 7.58 µM; P16581; normalized: neutral wells 0, TNF-alpha wells 100; AID 686992, 2013;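 active means mean E-selectin-positive cell signal at least 10% of the positive control, reached in at least 60% of replicates, without over 20% cell loss; inconclusive means no rule given, readout overlaps actives, possibly toxicity-flagged; inactive means the rest, including those meeting only one limit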
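material = human umbilical vein endothelial cells (HUVEC), E-selectin induction | quantity = 3,000 cells/well | medium = EGM-2 growth medium on 0.1% gelatin-coated wells | technique = immunofluorescence imaging | read-out basis = % PE-positive cells | control set = TNF-alpha positive control, DMSO neutral control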
ERAP1 inh – human ERAP1 aminopeptidase inhibitors, primary screen, biochemical, single point, plate reader | Endoplasmic reticulum aminopeptidase 1 (Homo sapiens), Q9NZ08 | recombinant ERAP1, Leu-AMC fluorescence, 60 min | inhibition, % at 10.7 µM | 340,000 tested, 0.15% active | AID 652197, 2013;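 active means mean replicate inhibition of at least 30%, or all replicates individually reaching that 30% level; inactive means mean below 30% and not every replicate reaching it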
Target sequence (Q9NZ08 whole entry, looked up): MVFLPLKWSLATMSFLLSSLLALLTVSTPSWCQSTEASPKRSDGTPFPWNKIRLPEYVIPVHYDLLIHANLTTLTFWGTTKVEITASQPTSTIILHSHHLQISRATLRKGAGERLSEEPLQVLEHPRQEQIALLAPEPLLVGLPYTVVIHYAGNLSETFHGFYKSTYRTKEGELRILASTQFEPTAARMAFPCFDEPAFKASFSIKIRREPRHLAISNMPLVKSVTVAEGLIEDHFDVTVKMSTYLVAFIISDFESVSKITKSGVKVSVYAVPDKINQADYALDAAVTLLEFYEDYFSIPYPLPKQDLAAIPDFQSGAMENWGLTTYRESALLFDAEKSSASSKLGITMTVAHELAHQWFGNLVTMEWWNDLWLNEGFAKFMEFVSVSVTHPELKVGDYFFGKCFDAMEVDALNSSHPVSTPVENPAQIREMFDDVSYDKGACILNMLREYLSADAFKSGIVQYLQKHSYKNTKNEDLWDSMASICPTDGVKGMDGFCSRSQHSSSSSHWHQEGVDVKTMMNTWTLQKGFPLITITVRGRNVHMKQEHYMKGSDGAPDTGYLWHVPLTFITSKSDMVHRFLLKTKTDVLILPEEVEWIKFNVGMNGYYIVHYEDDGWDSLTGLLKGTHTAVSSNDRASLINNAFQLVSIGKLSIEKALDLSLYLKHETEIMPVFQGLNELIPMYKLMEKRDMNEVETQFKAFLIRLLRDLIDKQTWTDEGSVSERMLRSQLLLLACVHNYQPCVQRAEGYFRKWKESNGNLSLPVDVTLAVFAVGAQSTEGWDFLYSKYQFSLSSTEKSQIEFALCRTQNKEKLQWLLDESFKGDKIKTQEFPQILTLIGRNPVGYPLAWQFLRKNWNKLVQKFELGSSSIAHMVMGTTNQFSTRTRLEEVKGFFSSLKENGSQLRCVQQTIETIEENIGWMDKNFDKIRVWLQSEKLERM
A number is an active result; i = inactive; ? = inconclusive; nt = no result given; ! = not confirmed by another sample.

SMILES	DENV2 CPE rescue	FGF22 binding	CFTR F508del cor	E-sel inducer	ERAP1 inh
O=S(=O)(c1cccc(C(F)(F)F)c1)N1CCN(CC(O)COCc2ccccc2)CC1 (stereo not drawn)	63	i	i	i	i
C[C@@H]1CN([C@@H](C)CO)C(=O)c2cc(NC(=O)CCC(F)(F)F)ccc2O[C@@H]1CN(C)S(=O)(=O)c1ccc(F)cc1	?	i	i	i	i
CCCNC(=O)C1(C)CCCN(Cc2ccc(Cl)cc2)C1 (stereo not drawn)	i	i	i	nt	i
CCCNC(=O)N(C)C[C@H]1Oc2cc(C3=CCCCC3)ccc2S(=O)(=O)N([C@@H](C)CO)C[C@H]1C	i	i	i	i	i
CC1(C)OC(=O)C2=C(C[C@@H](C3CC3)O[C@@H]2C2CC2)O1	60.8	i	i	i	i
O=C(Nc1ccc(F)cc1)N1C[C@H]2[C@@H](c3ccccc31)[C@H](CO)N2Cc1ccccc1	i	i	i	i	i
CCn1c(=O)n(CC)c2cc(N3CCCC3)c(NC(=O)c3ccc(C)cc3)cc21	36	i	i	nt	i
C[C@@H]1CN([C@@H](C)CO)C(=O)Cc2cc(NC(=O)Nc3cccc4ccccc34)ccc2O[C@H]1CN(C)C(=O)NC1CCCCC1	25	i	i	i	i
CC(=O)c1cc(NC(=O)c2cccc(C(F)(F)F)c2)c(=O)oc1C	nt	i	10.7	nt	i
C[C@@H]1CN([C@H](C)CO)C(=O)c2cccc(NC(=O)c3ccc(-c4nccs4)cc3)c2O[C@@H]1CN(C)C(=O)Nc1cccc2ccccc12	i	i	i	nt	i
COc1cccc(C#Cc2cnc3c(c2)C(=O)N([C@H](C)CO)C[C@H](C)[C@H](CN(C)C(C)=O)O3)c1	i	i	i	i	i
Oc1cccc2cc(Nc3ccccc3)cnc12	nt	i	10.0	i	i
CC1CC(C)(C)NC(=S)N1CC(=O)NCc1ccc2c(c1)OCO2 (stereo not drawn)	i	43.0	i	i	i
Cc1ccc(S(=O)(=O)N(C)C[C@@H]2Oc3ccc(NC(=O)Nc4ccc(C(F)(F)F)cc4)cc3C(=O)N([C@@H](C)CO)C[C@@H]2C)cc1	i	2.8	i	i	i
CO[C@H](CN(C)C(=O)C1CC1)[C@H](C)CN(C(=O)Nc1ccc(C(F)(F)F)cc1)[C@H](C)CO	i	i	i	i	i
O=C(C[C@H]1CC[C@H](NS(=O)(=O)c2cccc(F)c2)[C@H](CO)O1)N1CCCCC1	i	i	i	i	i
O=C(Nc1ccc(-c2nnc3n2CCCCC3)cc1)c1cc2ccccc2o1	i	43.9	i	nt	i
O=C(C[C@H]1CC[C@H]2[C@@H](COC[C@@H](O)CN2C(=O)c2cccnc2)O1)NCc1ccc(-c2ccccc2)cc1	i	i	i	i	i
C[C@H]1CN([C@@H](C)CO)C(=O)c2cc(NC(=O)CCCCCC(=O)Nc3ccccc3N)ccc2O[C@H]1CN(C)C(=O)Nc1ccc(F)cc1	35	i	i	44	i
COc1cccc(-c2ccc([C@@H]3[C@H]4CN(C(=O)c5ccncc5)CC(=O)N4[C@H]3CO)cc2)c1	i	nt	i	i	i
O=C(C1=C[C@@H](C2CC2)C[C@@H](OCc2ccc(CO)cc2)O1)N1CCOCC1	33.4!	i	i	i	i
C[C@@H]1CN([C@@H](C)CO)C(=O)Cc2cc(NC(=O)CCCCCC(=O)Nc3ccccc3N)ccc2O[C@@H]1CN(C)C(=O)Nc1cccc2ccccc12	i	i	i	i	i
CCCNC(=O)N(C)C[C@@H]1Oc2cc(-c3ccncc3)ccc2S(=O)(=O)N([C@@H](C)CO)C[C@H]1C	i	i	i	i	i
CC(C)NC(=O)N(C)C[C@H]1Oc2c(NC(=O)C3CC3)cccc2C(=O)N([C@@H](C)CO)C[C@H]1C	i	i	i	i	i
COc1ccc(S(=O)(=O)N2CCCCC2c2cc(C(=O)Nc3ccccc3)no2)cc1 (stereo not drawn)	33	i	i	i	i
SMILES	DENV2 CPE rescue	FGF22 binding	CFTR F508del cor	E-sel inducer	ERAP1 inh
Cc1nc([N+](=O)[O-])c(SCC(O)CCl)n1Cc1ccc(Cl)cc1 (stereo not drawn)	i	43	i	nt	i
CCS(=O)(=O)c1nc(S(=O)(=O)c2ccc(Cl)cc2)c(N2CCC3(CC2)OCCO3)s1	i	43.2	i	nt	i
O=C(Cc1ccccn1)NCC[C@H]1CC[C@H](NC(=O)Nc2ccc(Cl)cc2)[C@H](CO)O1	i	i	i	i	i
O=C(O)C1=C[C@H](C2CC2)C[C@H](OCc2ccc(CO)cc2)O1	22.3!	i	i	i	i
COc1ccc2c3c([nH]c2c1)[C@H](CO)N(C(=O)NC(C)C)CC31CN(C(=O)C2CCCCC2)C1	?	i	i	i	i
O=Cc1ccc(F)c([B-](F)(F)F)c1	i	43	i	i	i
Cc1cccc(Cc2cnc(N3C(=N)SC(C)C3=O)s2)c1 (stereo not drawn)	?	i	i	i	i
NS(=O)(=O)c1ccc(NC(=O)c2cccc3cc4ccccc4nc23)cc1	i	i	19	nt	i
C[C@@H](NC(=O)C[C@@H]1CC[C@H]2[C@@H](COC[C@@H](O)CN2C(=O)Nc2cc(Cl)cc(Cl)c2)O1)c1ccccc1	i	i	i	i	i
C[C@@H]1CCCCO[C@@H](CN(C)S(C)(=O)=O)[C@@H](C)CN([C@H](C)CO)C(=O)c2cc(NC(=O)Nc3ccc(F)cc3)ccc2O1	i	i	i	i	nt
O=C(C[C@H]1C=C[C@@H](NC(=O)C2CCOCC2)[C@H](CO)O1)NCc1ccccc1Cl	i	nt	i	i	nt
CCOC(=O)c1sc(=NC(=O)c2ccc(C)c(C)c2)n(C)c1C	i	43	i	nt	i
COc1cccc(CNC(=O)C[C@H]2CC[C@H]3[C@@H](COc4ccc(NC(C)=O)cc4C(=O)N3C)O2)c1	28.1	nt	i	i	i
CC(=O)C1=C(C)N(Cc2ccc(Cl)cc2)C(=S)NC1c1ccc(Cl)cc1 (stereo not drawn)	55.0	i	i	i	i
CN1CCN(C(=O)C[C@H]2CC[C@@H]3[C@H](COC[C@H](O)CN3S(=O)(=O)c3cccc(F)c3)O2)CC1	i	i	i	i	i
O=C(C[C@H]1C=C[C@H](NC(=O)C2CCC2)[C@@H](CO)O1)NCc1ccncc1	i	i	i	i	i
N#CC1=C(SCC(=O)Nc2cccc3cccnc23)NC(=O)C(C#N)C12CCCCC2 (stereo not drawn)	nt	i	i	nt	i
Cc1ccc(F)cc1C(=O)N1CCCCC1c1cc(C(=O)NC(C)C)no1 (stereo not drawn)	56	i	i	i	i
O=C(O)C1=C[C@@H](C2CCCCC2)C[C@@H](OCc2ccc(CO)cc2)O1	?	i	i	i	i
Cn1c2ccccc2c2cc([N+](=O)[O-])ccc21	i	i	i	i	i
C[C@H]1CN([C@@H](C)CO)C(=O)c2cc(N(C)C)ccc2O[C@H]1CN(C)S(=O)(=O)c1cn(C)cn1	i	i	i	415.2	i
CCOc1ccc(-n2c(SCC(N)=O)nnc2-c2cccnc2)cc1	23.0	i	i	i	i
CC(C)NC(=O)Nc1cccc2c1O[C@H](CN(C)Cc1ccc(Cl)c(Cl)c1)[C@H](C)CN([C@@H](C)CO)C2=O	i	i	i	30	i
O=C(c1cccnc1)N1CCCCN2[C@H](CO)[C@H](c3ccc(C#Cc4cccnc4)cc3)[C@@H]2C1	nt	i	i	i	nt
Cc1noc(C)c1S(=O)(=O)N(C)C[C@@H]1OCCCC[C@@H](C)Oc2ccc(NS(=O)(=O)c3ccc(Cl)cc3)cc2C(=O)N([C@@H](C)CO)C[C@H]1C	36	i	i	i	i
